Key:
Mus musculus [1] = assay: Effective dose required for antagonist activity against pentylenetetrazole-induced seizures in mice when administered intraperitoneally; Range is 50-100; format: functional; conditions: ip
Summary of the method: (§1)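 CD-1 male mice (18–26 g), groups of 5 or 10, housed individually, dosed ip in distilled H2O or H2O/Tween 80. Convulsant given 30 min later. Strychnine sulfate 2.7 mg/kg ip: protection = no tonic extension >15 min. MES 50 mA, 0.2 s, corneal: no tonic hind-limb extension. PTZ 60 mg/kg iv: no clonic seizures for 2 min. MPA 100 mg/kg iv: no seizures for 5 min. ED50 by quantal analysis from ≥4 doses, ≥10 mice each.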

Mus musculus [2] = assay: Effective dose required for antagonist activity against 3-mercaptopropionic-acid induced seizures in mice when administered intraperitoneally; format: functional; conditions: ip; summary of the method: as §1
[3] = Dose encompassing the 50% lethal effect was recorded when administered intraperitoneally in mice; format: ADME, organism-based; conditions: mouse, in vivo, ip
Summary of the method: (§2)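 Deaths were recorded over the 7 days after dosing. The estimated LD50 was taken as the dose range spanning 50% lethality.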

Mus musculus [4] = assay: Effective dose required for antagonist activity against maximal electroshock induced seizures in mice when administered intraperitoneally; Range is 100-200; format: functional; conditions: ip; summary of the method: as §1
Mus musculus [5] = assay: Effective dose required for antagonist activity against strychnine induced seizures in mice when administered intraperitoneally; format: functional; conditions: ip; summary of the method: as §1
Mus musculus [6] = assay: Effective dose required for antagonist activity against maximal electroshock induced seizures in mice when administered intraperitoneally; format: functional; conditions: ip; summary of the method: as §1
Mus musculus [7] = assay: Effective dose required for antagonist activity against pentylenetetrazole-induced seizures in mice when administered intraperitoneally; format: functional; conditions: ip; summary of the method: as §1
Mus musculus [8] = assay: Effective dose required for antagonist activity against pentylenetetrazole-induced seizures in mice when administered intraperitoneally; Range is 100-200; format: functional; conditions: ip; summary of the method: as §1
[9] = Dose encompassing the 50% lethal effect was recorded when administered intraperitoneally in mice; Range is 400-800; format: ADME, organism-based; conditions: mouse, in vivo, ip; summary of the method: as §2
Mus musculus [10] = assay: Effective dose required for antagonist activity against maximal electroshock induced seizures in mice when administered intraperitoneally; Range is 50-100; format: functional; conditions: ip; summary of the method: as §1
Mus musculus [11] = assay: Effective dose required for antagonist activity against pentylenetetrazole-induced seizures in mice when administered intraperitoneally; Range 100-200; format: functional; conditions: ip; summary of the method: as §1
Mus musculus [12] = assay: Effective dose required for antagonist activity against 3-mercaptopropionic-acid-induced seizures in mice when administered intraperitoneally; Range 100-200; format: functional; conditions: ip; summary of the method: as §1
Mus musculus [13] = assay: Effective dose required for antagonist activity against pentylenetetrazole-induced seizures in mice when administered intraperitoneally; Range is 25-50; format: functional; conditions: ip; summary of the method: as §1
Mus musculus [14] = assay: Effective dose required for antagonist activity against 3-mercaptopropionic-acid-induced seizures in mice when administered intraperitoneally; Range is 100-200; format: functional; conditions: ip; summary of the method: as §1
Mus musculus [15] = assay: Effective dose required for antagonist activity against strychnine induced seizures in mice when administered intraperitoneally; Range is 50-100; format: functional; conditions: ip; summary of the method: as §1

| SMILES | ED50 (Mus musculus [2]) [mg/kg] | LD50 [3] [mg/kg] | ED50 (Mus musculus [5]) [mg/kg] | ED50 (Mus musculus [6]) [mg/kg] | ED50 (Mus musculus [7]) [mg/kg] | other results |
| --- | --- | --- | --- | --- | --- | --- |
| CSc1nc(-c2ccccc2)nn1C | > 200 | > 800 | > 200 | – | – | ED50 (Mus musculus [1]): 100 mg/kg; ED50 (Mus musculus [4]): 200 mg/kg |
| CSc1n[nH]c(-c2ccc(F)cc2)n1 | > 200 | > 800 | > 200 | > 200 | > 200 | – |
| O=C1NC(=O)C(c2ccccc2)(c2ccccc2)N1 [PHENYTOIN] | 89 | – | > 200 | 25.9 | > 32 | – |
| CCCC(CCC)C(=O)O [VALPROIC ACID] | – | – | > 200 | > 200 | – | ED50 (Mus musculus [8]): 200 mg/kg |
| Cn1nc(-c2ccccc2)nc1[S+](C)[O-] (stereo unspecified) | > 200 | – | > 200 | – | – | ED50 (Mus musculus [1]): 100 mg/kg; LD50 [9]: 800 mg/kg; ED50 (Mus musculus [10]): 100 mg/kg |
| Cn1nc(S(C)(=O)=O)nc1-c1ccccc1 | > 200 | > 800 | > 200 | > 200 | > 200 | – |
| CC[S+]([O-])c1nnc(-c2ccccc2F)n1C (stereo unspecified) | > 200 | > 800 | 32.7 | – | > 200 | ED50 (Mus musculus [4]): 200 mg/kg |
| CSc1nnc(-c2ccc(F)cc2)n1C | > 200 | > 800 | 33.4 | > 200 | > 200 | – |
| CSc1nnc(-c2ccccc2)n1C | – | > 800 | 37.8 | > 200 | – | ED50 (Mus musculus [11]): 200 mg/kg; ED50 (Mus musculus [12]): 200 mg/kg |
| CCn1c(SC)nnc1-c1ccccc1F | – | > 800 | 75 | – | – | ED50 (Mus musculus [13]): 50 mg/kg; ED50 (Mus musculus [14]): 200 mg/kg; ED50 (Mus musculus [4]): 200 mg/kg |
| Cn1c(-c2ccccc2F)nnc1S(C)(=O)=O | > 100 | > 800 | 17.6 | > 100 | > 100 | – |
| Cc1ccc(-c2nnc(S(C)(=O)=O)n2C)cc1 | > 200 | > 800 | > 200 | > 200 | > 200 | – |
| CSc1nnc(-c2ccccc2Cl)n1C | > 50 | – | > 50 | > 50 | > 50 | LD50 [9]: 800 mg/kg |
| COc1ccc(-c2nnc(SC)n2C)cc1 | > 100 | – | > 100 | > 100 | > 100 | LD50 [9]: 800 mg/kg |
| Cn1nc(-c2cccc(F)c2)nc1S(C)(=O)=O | > 100 | – | > 100 | > 100 | > 100 | LD50 [9]: 800 mg/kg |
| CN1C(=O)CN=C(c2ccccc2)c2cc(Cl)ccc21 [DIAZEPAM] | 0.9 | – | 40.6 | 14.8 | 1.5 | – |
| Cn1c(-c2ccccc2)nnc1[S+](C)[O-] (stereo unspecified) | > 100 | – | 18.6 | > 100 | > 100 | LD50 [9]: 800 mg/kg |
| Cn1nc(-c2ccc(Cl)cc2)nc1S(C)(=O)=O | > 200 | > 800 | > 200 | > 200 | > 200 | – |
| CSc1nnc(-c2ccc(C)cc2)n1C | > 100 | – | – | > 100 | > 100 | ED50 (Mus musculus [15]): 100 mg/kg; LD50 [9]: 800 mg/kg |
| Cn1c(-c2ccccc2F)nnc1[S+](C)[O-] (stereo unspecified) | > 200 | > 800 | 20 | > 200 | 57.9 | – |
| Cn1c(-c2cccc3ccccc23)nnc1[S+](C)[O-] (stereo unspecified) | > 200 | > 800 | > 200 | > 200 | > 200 | – |

— ChEMBL document CHEMBL1127484, “5-Aryl-3-(alkylthio)-4H-1,2,4-triazoles as selective antagonists of strychnine-induced convulsions and potential antispastic agents” (J Med Chem, 1994)
